Measurements taken from ChEMBL document CHEMBL5149991 (J Med Chem, 2021).

Key:
D(3) dopamine receptor [1] = target: T1, D(3) dopamine receptor (Homo sapiens, UniProt P35462); experiment: Displacement of [3H]N-methylspiperone from human D3 receptor stably expressed in HEK293T cells co-expressing luciferase and CEK incubated for 140 mins by radioligand competition binding based assay; assay type: cell-based
D(2) dopamine receptor = D(2) dopamine receptor (Homo sapiens, UniProt P14416); assay type: functional, cell-based, HEK293T;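 note: agonist mode, β-arrestin2 recruitment to the human D2 long isoform stably expressed in HEK293T cells, read by split luciferase complementation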
D(3) dopamine receptor [2] = target: T1, D(3) dopamine receptor; experiment: Agonist activity at human D3 receptor stably expressed in HEK293T cells co-expressing ElucN-betaarr2 hD3R-ElucC by beta-arrestin2 recruitment assay; assay type: functional, cell-based
[3] = target: T2, Muscarinic acetylcholine receptor M5 (Homo sapiens, UniProt P08912); experiment: Displacement of [3H]N-methylscopolamine from human muscarinic acetylcholine M5 receptor stably expressed in CHO cells by radioligand competition binding based analysis; assay type: cell-based
T2 sequence (P08912 whole entry): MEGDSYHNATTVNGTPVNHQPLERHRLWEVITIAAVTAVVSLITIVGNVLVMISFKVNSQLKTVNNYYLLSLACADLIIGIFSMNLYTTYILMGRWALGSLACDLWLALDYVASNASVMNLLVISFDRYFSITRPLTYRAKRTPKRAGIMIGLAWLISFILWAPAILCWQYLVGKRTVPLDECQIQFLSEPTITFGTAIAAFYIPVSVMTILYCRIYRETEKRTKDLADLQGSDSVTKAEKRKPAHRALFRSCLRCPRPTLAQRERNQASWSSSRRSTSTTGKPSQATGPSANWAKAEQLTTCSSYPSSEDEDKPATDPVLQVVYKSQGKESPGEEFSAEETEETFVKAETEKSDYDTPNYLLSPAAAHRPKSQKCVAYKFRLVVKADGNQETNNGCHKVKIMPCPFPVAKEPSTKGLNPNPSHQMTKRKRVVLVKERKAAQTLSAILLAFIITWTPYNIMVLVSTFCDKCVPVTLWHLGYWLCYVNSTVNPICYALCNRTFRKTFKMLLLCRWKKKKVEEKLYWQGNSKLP
In short: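 Whole CHO cells stably expressing hM1–hM5, competed against [3H]N-methylscopolamine. Kd/applied concentrations in nM: M1 0.17/0.2, M2 0.10/0.2, M3 0.12/0.2, M4 0.052/0.1, M5 0.20/0.3.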

Histamine H2 receptor [4] = target: T3, Histamine H2 receptor (Homo sapiens, UniProt P25021); experiment: Displacement of [3H]UR-DE257 from human histamine H2 receptor stably expressed in baculovirus infected Sf9 cell membrane co-expressing RG-Salpha S incubated for 60 mins by scintillation counting analysis; assay type: cell membranes
[5] = target: Histamine H2 receptor (Cavia porcellus) (UniProt P47747); experiment: Agonist activity at guinea pig histamine H2 receptor stably transfected in HEK293T cells co-expressing NlucN-mGs/gpH2R-NlucC assessed as maximum efficacy at 100 uM by mini-G protein recruitment assay relative to histamine; assay type: functional, cell-based
Histamine H2 receptor [6] = target: T3, Histamine H2 receptor; experiment: Agonist activity at human histamine H2 receptor stably expressed in HEK293T cells co-expressing ARRB2 incubated for 60 mins by beta-arrestin2 recruitment assay; assay type: functional, cell-based
[7] = target: Histamine H2 receptor (Cavia porcellus) (UniProt P47747); experiment: Agonist activity at histamine H2 receptor in spontaneous beating guinea pig right atrium assessed as increase in heart beat at 30 uM relative to histamine; assay type: functional, tissue-based; conditions: Right cardiac atrium
Histamine H2 receptor [8] = target: T3, Histamine H2 receptor; experiment: Agonist activity at human histamine H2 receptor stably expressed in HEK293T cells co-expressing NlucN-mGs/hH2R-NlucC assessed as induction of mini-Gs protein recruitment using furimazine as substrate measured for 45 mins by luminescence assay
[9] = Chemical stability in pH 7.4 buffer measured at 0 to 2 weeks by HPLC analysis; assay type: physicochemical; conditions: time 0-2 weeks
Histamine H2 receptor [10] = target: T3, Histamine H2 receptor; experiment: Agonist activity at human histamine H2 receptor stably expressed in baculovirus infected Sf9 cell membrane co-expressing RG-Salpha S incubated for 90 mins by [35S]GTPgammaS binding based liquid scintillation counting method; assay type: functional, cell membranes

T1 sequence (P35462 whole entry, canonical isoform): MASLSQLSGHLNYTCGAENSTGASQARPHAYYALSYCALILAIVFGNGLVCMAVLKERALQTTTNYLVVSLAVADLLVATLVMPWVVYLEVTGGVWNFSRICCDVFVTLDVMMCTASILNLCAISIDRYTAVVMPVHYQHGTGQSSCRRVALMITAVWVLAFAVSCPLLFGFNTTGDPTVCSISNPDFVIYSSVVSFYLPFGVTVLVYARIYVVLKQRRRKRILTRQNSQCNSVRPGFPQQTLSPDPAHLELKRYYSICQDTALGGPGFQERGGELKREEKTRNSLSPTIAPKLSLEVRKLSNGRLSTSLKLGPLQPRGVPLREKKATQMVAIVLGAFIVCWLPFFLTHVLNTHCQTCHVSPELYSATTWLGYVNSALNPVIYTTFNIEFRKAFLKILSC
Chain of D(2) dopamine receptor (P14416 whole entry, canonical isoform): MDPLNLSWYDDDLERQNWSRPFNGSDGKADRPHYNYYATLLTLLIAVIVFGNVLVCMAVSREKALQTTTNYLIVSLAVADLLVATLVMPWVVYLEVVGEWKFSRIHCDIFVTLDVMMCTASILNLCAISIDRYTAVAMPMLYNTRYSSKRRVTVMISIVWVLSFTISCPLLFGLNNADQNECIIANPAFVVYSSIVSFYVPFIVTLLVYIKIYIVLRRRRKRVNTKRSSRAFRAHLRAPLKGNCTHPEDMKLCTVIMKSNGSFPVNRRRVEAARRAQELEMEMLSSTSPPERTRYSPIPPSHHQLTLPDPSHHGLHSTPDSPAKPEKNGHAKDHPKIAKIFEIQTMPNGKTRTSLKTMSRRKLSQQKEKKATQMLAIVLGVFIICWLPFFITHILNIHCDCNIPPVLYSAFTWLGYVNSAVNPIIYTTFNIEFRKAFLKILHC
T3 sequence (P25021 whole entry): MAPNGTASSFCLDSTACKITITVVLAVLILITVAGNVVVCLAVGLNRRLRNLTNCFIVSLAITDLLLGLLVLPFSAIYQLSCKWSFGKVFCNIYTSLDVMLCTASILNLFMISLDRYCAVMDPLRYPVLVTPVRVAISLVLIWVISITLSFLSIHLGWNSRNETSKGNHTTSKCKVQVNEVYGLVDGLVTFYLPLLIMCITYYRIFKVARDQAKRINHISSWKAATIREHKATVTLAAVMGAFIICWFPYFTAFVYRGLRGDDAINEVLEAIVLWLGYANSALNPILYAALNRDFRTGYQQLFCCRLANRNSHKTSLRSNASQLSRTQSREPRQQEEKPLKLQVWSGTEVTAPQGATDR
Chain of Histamine H2 receptor (Cavia porcellus) (P47747 whole entry): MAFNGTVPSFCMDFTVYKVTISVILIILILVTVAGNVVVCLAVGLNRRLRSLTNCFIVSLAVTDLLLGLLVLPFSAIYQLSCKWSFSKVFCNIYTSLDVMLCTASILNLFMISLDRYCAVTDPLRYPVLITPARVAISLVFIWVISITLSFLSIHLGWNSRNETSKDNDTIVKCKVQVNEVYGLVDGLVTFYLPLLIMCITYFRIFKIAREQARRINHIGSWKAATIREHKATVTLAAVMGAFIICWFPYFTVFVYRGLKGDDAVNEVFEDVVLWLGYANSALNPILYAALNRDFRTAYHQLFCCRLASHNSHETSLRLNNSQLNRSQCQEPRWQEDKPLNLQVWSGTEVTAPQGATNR

SMILES | Ki (D(3) dopamine receptor [1]) [nM] | EC50 (D(2) dopamine receptor) [nM] | EC50 (D(3) dopamine receptor [2]) [nM] | Kd [3] [nM] | pKi [3] | Ki (Histamine H2 receptor [4]) [nM] | Emax [5] [%] | EC50 (Histamine H2 receptor [6]) [nM] | Emax [7] [%] | EC50 (Histamine H2 receptor [8]) [nM] | Stability [9] | EC50 (Histamine H2 receptor [10]) [nM]
N/C(=N\C(=O)NCc1ccccc1)NCCCc1nnc(N)s1 | 2630 | > 10000 | 1200 | 0.2 | > 5 | – | – | – | – | – | – | –
C[C@@H](NC(=O)/N=C(\N)NCCCc1ncn[nH]1)c1ccccc1 | > 10000 | > 10000 | > 10000 | 0.2 | < 5 | 53.7 | 86 | 324 | 115 | 25.7 | – | –
CCCCCNC(=O)/N=C(\N)NCCCc1sc(N)nc1C | – | – | – | 0.2 | > 5 | – | – | – | – | – | – | –
CCCCCNC(=O)/N=C(\N)NCCCc1nnc(N)s1.O=C(O)C(F)(F)F.O=C(O)C(F)(F)F | – | > 10000 | – | 0.2 | > 5 | 3.02 | – | 234 | – | 5.75 | Stable | 25.7
